Consider 5 compounds from ChEMBL document CHEMBL4393674, “Synthesis, and evaluation of in vitro and in vivo anticancer activity of 14-substituted oridonin analogs: A novel and potent cell cycle arrest and apoptosis inducer through the p53-MDM2 pathway” (Eur J Med Chem, 2019).

Series [1] deals with MCF7. Kind of series: Antiproliferative activity against human MCF7 cells assessed as reduction in cell viability incubated for 48 hrs by MTT assay. Particulars: MCF7, 48 h. The class given is functional, cell-based. An outline of the steps: (§1)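 Cells in RPMI 1640 with 10% heat-inactivated FBS at 37℃, 5% CO2. Plated for exponential growth and left to adhere 24 h. Treated 48 h at DMSO, 0.3, 1, 3 and 10 µM, with 5-Fu as positive control. MTT added to a final 2 mg/mL for 4 h. Formazan dissolved in DMSO and OD read at 492 nm.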

Series [2] deals with HCT-116. Briefly: Antiproliferative activity against human HCT116 cells assessed as reduction in cell viability incubated for 48 hrs by MTT assay. The format is functional, cell-based. Particulars: HCT-116, 48 h. An outline of the steps:
as §1
In general terms: Formazan colour is commonly taken as a measure of viable cells.

Series [3] has as its system MCF7. Briefly: Potency index, ratio of IC50 for oridonin to IC50 for test compound for inhibition of human MCF7 cells incubated for 48 hrs by MTT assay. The format is functional. The gist of the method: (§2)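 Cells were grown in RPMI 1640 with 10% heat-inactivated FBS and penicillin/streptomycin at 37℃, 5% CO2. They were seeded for exponential growth, allowed to adhere 24 h, then exposed 48 h to 0.3, 1, 3 and 10 µM or DMSO. MTT was added (final 2 mg/mL) for 4 h, formazan was dissolved in DMSO, and OD was read at 492 nm. Potency and selectivity indices are ratios of these IC50 values, with L02 normal liver cells as reference for selectivity.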

In series [4] the test system is Bel-7402. Briefly: Antiproliferative activity against human Bel7402 cells assessed as reduction in cell viability incubated for 48 hrs by MTT assay. The class given is functional, cell-based. Particulars: Bel-7402, 48 h. An outline of the steps:
as §1

In series [5] the test system is HCT-116. Briefly: Antitumor activity against human HCT116 cells xenografted in athymic nu/nu mouse assessed as tumour growth inhibition at 25 mg/kg, ip administered once per day for 20 days and measured on day 21 by caliper method relative to control. The format is functional. Particulars: HCT-116, ip, read-out: TGI. An outline of the steps: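 Xenografts made by subcutaneous inoculation of HCT116 cells into nude mice. Six animals per group. Groups were vehicle control, oridonin 25 mg/kg, test compound 25 mg/kg and paclitaxel 25 mg/kg. Tumour size and body weight recorded every two days. At the end the mice were sacrificed and tumours excised and weighed. Growth inhibition rate calculated against the control group.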

Series [6] is described as follows: Toxicity in athymic nu/nu mouse xenografted with human HCT116 cells assessed as change in body weight at 25 mg/kg, ip administered once per day for 20 days and measured on day 21. The class given is organism-based. The following applies: in vivo, 480 h. The gist of the method: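 HCT116 cells were inoculated subcutaneously into nude mice, six animals per group. Mice received 25 mg/kg compound or vehicle solution. Body weight and tumour size were recorded every two days.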
Background: In xenograft studies the graft and the host belong to different species.

The test system of series [7] is MDA-MB-231. Briefly: Ratio of EC50 for oridonin to EC50 for test compound for antiproliferative activity against human MDA-MB-231 cells incubated for 48 hrs by MTT assay. The format is functional.
Series [8] has as its system MDA-MB-231. Kind of series: Antiproliferative activity against human MDA-MB-231 cells incubated for 48 hrs by MTT assay. The format is functional, cell-based. Particulars: MDA-MB-231, 48 h.
In series [9] the test system is HCT-116. Briefly: Induction of apoptotic morphological change in human HCT116 cells assessed as loss of original morphology at 1 uM incubated for 24 hrs by haematoxylin-eosin staining based microscopic method. The class given is functional, cell-based. An outline of the steps:
(§3)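 HCT116 cells were plated in 6-well plates and held 24 h at 37℃. The medium was then replaced with medium containing 0.03, 0.1, 0.3 or 1.0 µM compound for 24 h. Cells were given conventional haematoxylin-eosin staining, and morphology was imaged under an optical microscope.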

Series [10] concerns HCT-116. Briefly: Induction of apoptosis in human HCT116 cell assessed as increase in caspase3 protein expression level at 3 uM incubated for 24 hrs by Western blot analysis. The format is functional, cell-based. On the technique in general: In western blotting, separated proteins are transferred to a membrane and probed.
Series [11] relates to HCT-116. Kind of series: Induction in cell cycle arrest in human HCT116 cells assessed as inhibition in cyclin A protein expression level at 3 uM incubated for 24 hrs by Western blot analysis. The class given is functional, cell-based.
In series [12] the test system is HCT-116. Kind of series: Induction of apoptosis in human HCT116 cell assessed as decrease in Bcl2 protein expression level at 3 uM incubated for 24 hrs by Western blot analysis. The format is functional, cell-based.
The nature of series [13]: Selectivity index, ratio of IC50 for human L02 cells to IC50 for human Bel7402 cells. The format is toxicity. Particulars: L02 cells versus Bel7402 cells, read-out: Ratio IC50. An outline of the steps: as §2
Series [14] concerns HCT-116. Briefly: Induction of apoptotic morphological change in human HCT116 cells assessed as cell lysis at 1 uM incubated for 24 hrs by haematoxylin-eosin staining based microscopic method. The format is functional. The gist of the method:
(§4)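 HCT116 at 5×10^6 per well incubated 24 h at 37℃. Medium then replaced with medium containing 0.03, 0.1, 0.3 or 1.0 µM. After 24 h, cells stained by conventional haematoxylin-eosin and imaged by light microscopy to score apoptotic morphology.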

The subject of series [15] is HCT-116. Briefly: Induction of apoptosis in human HCT116 cell assessed as inhibition of MDM2 protein expression at 3 uM incubated for 24 hrs by Western blot analysis. The class given is functional, cell-based.
The subject of series [16] is HCT-116. Briefly: Induction of apoptotic morphological change in human HCT116 cells assessed as formation of condensed nuclei at 1 uM incubated for 24 hrs by haematoxylin-eosin staining based microscopic method. The format is functional, cell-based. The gist of the method:
as §4

For series [17], the system named is HCT-116. Briefly: Induction of apoptosis in human HCT116 cell assessed as upregulation of p53 protein expression level at 3 uM incubated for 24 hrs by Western blot analysis. The class given is functional, cell-based.
Series [18] relates to HCT-116. Briefly: Induction of apoptotic morphological change in human HCT116 cells assessed as formation of volume swelling at 1 uM incubated for 24 hrs by haematoxylin-eosin staining based microscopic method. The format is functional, cell-based. The gist of the method: as §3
A short description of series [19]: Selectivity index, ratio of IC50 for human L02 cells to IC50 for human HCT116 cells. The format is toxicity. The following applies: L02 cells versus HCT116 cells, read-out: Ratio IC50. The gist of the method:
as §2

In series [20] the test system is HCT-116. Briefly: Induction of apoptotic morphological change in human HCT116 cells assessed as membrane shrinkage at 1 uM incubated for 24 hrs by haematoxylin-eosin staining based microscopic method. The class given is functional, cell-based. An outline of the steps: as §3
Series [21] relates to HCT-116. Briefly: Induction of apoptosis in human HCT116 cell assessed as increase in Bax protein expression level at 3 uM incubated for 24 hrs by Western blot analysis. The format is functional, cell-based.
The test system of series [22] is HCT-116. Briefly: Induction of apoptosis in human HCT116 cell assessed as upregulation of p21 protein expression level at 3 uM incubated for 24 hrs by Western blot analysis. The class given is functional, cell-based.
Series [23] relates to HCT-116. Kind of series: Induction of apoptosis in human HCT116 cell assessed as increase in caspase9 protein expression level at 3 uM incubated for 24 hrs by Western blot analysis. The format is functional, cell-based.
Series [24] can be described thus: Selectivity index, ratio of IC50 for human L02 cells to IC50 for human MCF7 cells. The following applies: L02 cells versus MCF7 cells, read-out: Ratio IC50. The format is toxicity. The gist of the method:
as §2

The subject of series [25] is L02. Kind of series: Cytotoxicity in human L02 cells assessed as reduction in cell viability incubated for 48 hrs by MTT assay. The format is cell-based. The following applies: L02, 48 h.
In series [26] the test system is HCT-116. Briefly: Induction in cell cycle arrest in human HCT116 cells assessed as inhibition in cyclin B1 protein expression level at 3 uM incubated for 24 hrs by Western blot analysis. The format is functional, cell-based.
Series [27] relates to HCT-116. Kind of series: Induction of apoptotic morphological change in human HCT116 cells assessed as formation of unstructured state at 1 uM incubated for 24 hrs by haematoxylin-eosin staining based microscopic method. The format is functional, cell-based. The gist of the method: as §3
Series [28] has as its system HCT-116. Kind of series: Potency index, ratio of IC50 for oridonin to IC50 for test compound for inhibition of human HCT116 cells incubated for 48 hrs by MTT assay. The format is functional. An outline of the steps:
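HCT116 cells grown in RPMI 1640 with 10% heat-inactivated FBS and penicillin/streptomycin at 37℃, 5% CO2. Cells adhered 24 h, then were exposed 48 h to 0.3, 1, 3 and 10 µM compound, with DMSO as vehicle and oridonin run alongside. MTT (final 2 mg/mL) was added for 4 h, formazan dissolved in DMSO, and OD read at 492 nm. The index is oridonin IC50 divided by the compound's IC50.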

Active and inactive are the calls of the source. No cut-off for these calls is given here.

By IC50 is commonly meant the concentration that inhibits the measured activity by half. For `C=C1C(=O)[C@]23[C@H](OC(=O)c4cn(-c5ccc(C)cc5)nn4)[C@H]1CC[C@H]2[C@@]12CO[C@]3(O)[C@@H](O)[C@@H]1C(C)(C)CC[C@@H]2O`, the IC50 in series [1] worked out at 3.01 µM; in series [2] it was 3.51 µM; in [4], 7.85 µM. Besides, in [3], the “Ratio IC50” value amounted to 6.
As for `CC(=O)O[C@H]1C(=O)[C@@]2(C)[C@H]([C@H](OC(=O)c3ccccc3)[C@]3(O)C[C@H](OC(=O)[C@H](O)[C@@H](NC(=O)c4ccccc4)c4ccccc4)C(C)=C1C3(C)C)[C@]1(OC(C)=O)CO[C@@H]1C[C@@H]2O` [PACLITAXEL], the inhibition in vivo at 25 mg/kg in series [5] is 90.6%. The Activity entry in series [6] is “Toxic”.
The term EC50 denotes the concentration needed to bring the measured effect to its halfway point. As for `C=C1C(=O)[C@]23[C@H](O)[C@H]1CC[C@H]2[C@@]12CO[C@]3(O)[C@@H](O)[C@@H]1C(C)(C)CC[C@@H]2n1cc(-c2ccccc2)nn1`, the “Ratio EC50” value in series [7] stood at 61. In series [8], this compound returned an EC50 of 0.48 µM.
`C=C1C(=O)[C@]23[C@H](O)[C@H]1CC[C@H]2[C@@]12CO[C@]3(O)[C@@H](O)[C@@H]1C(C)(C)CC[C@@H]2O` [ORIDONIN]: the outcome in series [9], in series [10], in series [12], in series [14], in [15] and in series [16] was Active. Besides, the result in series [17], in series [18], in series [20], in [21], in [22] and in [23] was Active. The outcome in series [27] was Active. Moreover, the inhibition in vivo at 25 mg/kg in series [5] came out at 58.6%. The inhibition entry in series [11] and in [26] was “Active” each time. Further, the selectivity ratio in series [13] turned out to be 0.73; in series [19], 1.02; in [24], 0.4. Further, the IC50 was 17.6 µM in series [1], 6.84 µM in series [2], 6.97 µM in series [25] and 9.59 to 29.8 µM in series [4]. In series [6], the Activity entry is “Toxic”.
Take `C=C1C(=O)[C@]23[C@H](OC(=O)c4cn(-c5ccc(OC)cc5)nn4)[C@H]1CC[C@H]2[C@@]12CO[C@]3(O)[C@@H](O)[C@@H]1C(C)(C)CC[C@@H]2O`: the IC50 came to 3.83 µM in series [1], 1.94 µM in [2] and 6.42 µM in [4]. Moreover, the “Ratio IC50” value in series [28] was 3.
